ERp5 inh: inhibitors of ERp5-driven insulin aggregation, primary screen, biochemical, turbidity, absorbance 650 nm, single point; 90 min; 350,000 compounds, 0.05% hits; inhibition, % at 9.99 µM; AID 651711, 2012; Protein disulfide-isomerase A6 (Homo sapiens), Q15084;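 active means mean replicate inhibition above about 25%, with every replicate also reaching it, limit read from the data, passing the limit was not always enough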
PDI turbidity: inhibitors of human PDI, primary screen, biochemical, turbidity, single point, plate reader; Protein disulfide-isomerase (Homo sapiens), P07237; PDI insulin aggregation turbidity, A650, 90 min; inhibition, % at 10 µM; 350,000 compounds, 0.052% hits; AID 588391, 2011;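 active means mean inhibition across replicates of 30% or more, whatever share of single replicates reach that level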
Target sequence (P07237 whole entry, looked up): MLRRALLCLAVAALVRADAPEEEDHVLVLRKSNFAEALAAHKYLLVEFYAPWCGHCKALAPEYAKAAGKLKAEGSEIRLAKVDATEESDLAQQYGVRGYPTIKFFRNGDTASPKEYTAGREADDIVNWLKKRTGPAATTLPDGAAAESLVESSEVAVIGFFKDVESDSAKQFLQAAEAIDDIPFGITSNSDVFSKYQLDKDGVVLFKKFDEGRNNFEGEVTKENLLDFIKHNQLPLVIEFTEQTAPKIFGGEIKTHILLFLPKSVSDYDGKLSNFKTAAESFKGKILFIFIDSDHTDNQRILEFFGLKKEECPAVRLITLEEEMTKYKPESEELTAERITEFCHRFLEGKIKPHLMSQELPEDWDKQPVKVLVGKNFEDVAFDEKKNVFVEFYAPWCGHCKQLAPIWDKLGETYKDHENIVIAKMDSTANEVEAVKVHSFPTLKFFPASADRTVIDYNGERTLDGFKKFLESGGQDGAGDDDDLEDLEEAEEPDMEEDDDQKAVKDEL
GSIS activator: GLuc luminescence reporter in INS-1E cells, primary screen for activators of glucose-dependent secretion of insulin | INS-1E GLuc reporter insulin secretion, 2-3 h | activation, % at 16.6 µM | 370,000 compounds, 0.61% hits;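 active means lowest replicate activation of at least 40%, so every replicate reaches that level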;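 further: 0% = median of neutral control wells and 100% = median of IBMX positive control wells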
SIRT5 inh: SIRT5 desuccinylase inhibitors, primary screen, biochemical, fluorescence imaging, single point, set 5. 330,000 compounds, 1.1% hits. NAD-dependent protein deacylase sirtuin-5, mitochondrial (Homo sapiens), Q9NXA8. Purified SirT5, succinyl-peptide AMC, trypsin-coupled fluorescence. AID 652115, 2013. inhibition, % at 15 µM; in the data active means inhibition above about 15%
S100A4 MyoIIA: inhibitors of S100A4-myosin IIA peptide binding, primary screen, biochemical, fluorescence polarization, TAMRA-MyoIIA peptide | inhibition, % at 10.7 µM | Protein S100-A4 (Homo sapiens), P26447 | 360,000 compounds, 0.14% hits;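 active means mean inhibition of at least 70% across replicates, with every replicate also reaching that level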
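Material: S100A4 monomer (human). Medium: Calcium-containing HEPES buffer, pH 7.2. Probe or stimulus: labelled myosin peptide probe, 5 nM. Compound dosing: one concentration per compound. Timing: polarization read 5 min after assay mix addition, stable 5–60 min. Benchmarks: DMSO as neutral control, TFP as positive control.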
* hit, by the source's call. An excerpt weighted towards active compounds, which were near 1.5% of everything screened.

COCC(=O)N1C[C@H]2[C@@H](c3ccccc31)[C@@H](CO)N2Cc1cc(F)ccc1F was read as ERp5 inh -5, GSIS activator 4, SIRT5 inh -3 and S100A4 MyoIIA -3.
O=[N+]([O-])c1ccc2nc(NCCCO)nc(-c3ccccc3)c2c1 was read as PDI turbidity 4 and GSIS activator 22.
Screening Cc1cc(C(=O)COc2ccc(C#N)cc2)c(C)n1-c1ccc2c(c1)OCO2 returned ERp5 inh -6, PDI turbidity -7, GSIS activator 7, SIRT5 inh 35* and S100A4 MyoIIA 3.
Screening COc1cc(/C=C/C(=O)OCC(=O)NC(=O)C2COc3ccccc3O2)ccc1OC(F)F (stereo not drawn) returned ERp5 inh 4, PDI turbidity -10, GSIS activator 45*, SIRT5 inh -3 and S100A4 MyoIIA -20.
C[C@H]1CN([C@@H](C)CO)C(=O)c2c(c3ccccc3n2C)-c2ccccc2CO[C@H]1CN(C)S(=O)(=O)c1ccc(F)cc1 was read as ERp5 inh -5, GSIS activator -11, SIRT5 inh 21* and S100A4 MyoIIA -3.
For COc1cccc(NC(=O)N(C)C[C@H]2OCc3cn(nn3)CCCC(=O)N([C@H](C)CO)C[C@H]2C)c1 the results were GSIS activator 14.
Screening O=c1oc2ccccc2c(Nc2cc3ccccc3cc2O)c1[N+](=O)[O-] returned ERp5 inh -3, PDI turbidity -10, GSIS activator -64, SIRT5 inh 6 and S100A4 MyoIIA 1.
For CC(C)NC(=O)N1[C@H](CN(C)C(=O)c2ccccc2)[C@@H](c2ccccc2)[C@@H]1CO the results were ERp5 inh 1, GSIS activator -1, SIRT5 inh 18* and S100A4 MyoIIA -3.
`COc1ccc(CN(C)C[C@H]2Oc3c(NC(=O)Nc4ccc(C(F)(F)F)cc4)cccc3C(=O)N([C@H](C)CO)C[C@H]2C)cc1` gave ERp5 inh 5, GSIS activator -17, SIRT5 inh 4 and S100A4 MyoIIA -3.
`C[C@@H]1CN([C@H](C)CO)C(=O)c2c(c3ccccc3n2C)-c2ccccc2CO[C@@H]1CN(C)S(=O)(=O)c1ccc(Cl)cc1` gave ERp5 inh -6, GSIS activator -4, SIRT5 inh 19* and S100A4 MyoIIA 12.
Screening Cc1cc(S(=O)(=O)N2CCN=C2c2ccccc2)c(C)cc1Cl returned ERp5 inh -8, PDI turbidity -2, SIRT5 inh 21* and S100A4 MyoIIA 0.
CO[C@H]1CN(C)C(=O)c2cc(NC(C)=O)ccc2OC[C@@H](C)NC[C@H]1C was read as ERp5 inh 5, GSIS activator -2, SIRT5 inh -1 and S100A4 MyoIIA -2.
Screening Cc1ccc(NC(=O)CN2C(=O)N/C(=C/c3cc(C)n(-c4ccc(C(=O)O)cc4)c3C)C2=O)cc1 returned ERp5 inh -2, PDI turbidity 0, GSIS activator -20, SIRT5 inh 26* and S100A4 MyoIIA -6.
`COCC(=O)Nc1ccc2c(c1)[C@@H]1C[C@H](CC(=O)NCc3ccc(OC)cc3)O[C@@H](CO)[C@@H]1O2` gave ERp5 inh 4, GSIS activator -8, SIRT5 inh -4 and S100A4 MyoIIA 6.
Screening COc1ccc(S(=O)(=O)N(C)C[C@@H]2OCCCC[C@H](C)Oc3ccc(NS(=O)(=O)c4ccc(F)cc4)cc3C(=O)N([C@@H](C)CO)C[C@H]2C)cc1 returned ERp5 inh -1, GSIS activator -10, SIRT5 inh 17* and S100A4 MyoIIA -1.
For Cc1ccc(Cn2ccsc2=NC(=O)CCl)cc1 the results were ERp5 inh -4, PDI turbidity 1, GSIS activator 63*, SIRT5 inh 3 and S100A4 MyoIIA -3.
Screening CCCNC(=O)N1C[C@@H]2[C@H](c3ccccc31)[C@H](CO)N2C(=O)NC(C)C returned GSIS activator -4.
`CC(=O)N1N=C(c2ccccc2)OC12CCCC2` gave ERp5 inh -10, PDI turbidity 2, GSIS activator -3 and S100A4 MyoIIA -9.
